Data published in ChEMBL document CHEMBL1255501, “Heteroresistance of Cryptococcus gattii to fluconazole” (2010).
Calls of active or inactive are those of the source.

Assays:
Type in all cases: functional, organism-based
Details in all cases: Cryptococcus bacillisporus
[1] = test system: Cryptococcus gattii species complex; experiment: Antimicrobial activity against fluconazole-resistant Cryptococcus gattii serotype B isolate NIH189 at 64 ug/ml
In short: (§1)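 Strains were grown overnight in YPD broth at 30°C, washed, serially diluted in sterile saline and spotted at 3 μl onto YPD agar alone or YPD agar containing a xenobiotic: rhizoxin 0.5 μg/ml, gliotoxin 3.2 μg/ml or trichostatin A 64 μg/ml. Growth was compared by spot test.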

[2] = test system: Cryptococcus gattii species complex; experiment: Antimicrobial activity against fluconazole-resistant Cryptococcus gattii serotype B isolate NIH409 at 64 ug/ml; in short: as §1
[3] = test system: Cryptococcus gattii species complex; experiment: Antimicrobial activity against fluconazole-resistant Cryptococcus gattii serotype B isolate NIH184 at 64 ug/ml; in short: as §1
[4] = test system: Cryptococcus deuterogattii; experiment: Antimicrobial activity against fluconazole-resistant Cryptococcus gattii serotype B isolate NIH444 at 64 ug/ml; in short: as §1
[5] = test system: Cryptococcus gattii species complex; experiment: Antimicrobial activity against fluconazole-resistant Cryptococcus gattii serotype B isolate NIH535 at 64 ug/ml; in short: as §1
[6] = test system: Cryptococcus gattii species complex; experiment: Antimicrobial activity against fluconazole-resistant Cryptococcus gattii serotype C isolate NIH34 at 64 ug/ml
[7] = test system: Cryptococcus gattii species complex; experiment: Antimicrobial activity against fluconazole-resistant Cryptococcus gattii serotype B isolate NIH412 at 64 ug/ml; in short: as §1
[8] = test system: Cryptococcus gattii species complex; experiment: Antimicrobial activity against fluconazole-resistant Cryptococcus gattii serotype C isolate H00581-1941 at 64 ug/ml
[9] = test system: Cryptococcus gattii species complex; experiment: Antimicrobial activity against fluconazole-resistant Cryptococcus gattii serotype B isolate B3939 at 64 ug/ml; in short: as §1
[10] = test system: Cryptococcus gattii species complex; experiment: Antimicrobial activity against fluconazole-resistant Cryptococcus gattii serotype C isolate H0058-1-818 at 64 ug/ml
[11] = test system: Cryptococcus gattii species complex; experiment: Antimicrobial activity against fluconazole-resistant Cryptococcus gattii serotype B isolate NIH754 at 64 ug/ml; in short: as §1
[12] = test system: Cryptococcus gattii species complex; experiment: Antimicrobial activity against fluconazole-resistant Cryptococcus gattii serotype B isolate NIH200 at 64 ug/ml; in short: as §1
[13] = test system: Cryptococcus gattii species complex; experiment: Antimicrobial activity against fluconazole-resistant Cryptococcus gattii serotype B isolate NIH198 at 64 ug/ml; in short: as §1
[14] = test system: Cryptococcus gattii species complex; experiment: Antimicrobial activity against fluconazole-resistant Cryptococcus gattii serotype B isolate B4506 at 64 ug/ml; in short: as §1
[15] = test system: Cryptococcus gattii species complex; experiment: Antimicrobial activity against fluconazole-resistant Cryptococcus gattii serotype C isolate NIH257 at 64 ug/ml
[16] = test system: Cryptococcus gattii species complex; experiment: Antimicrobial activity against fluconazole-resistant Cryptococcus gattii serotype B isolate RB3 at 64 ug/ml
[17] = test system: Cryptococcus gattii species complex; experiment: Antimicrobial activity against fluconazole-resistant Cryptococcus gattii serotype B isolate B5763 at 64 ug/ml; in short: as §1
[18] = test system: Cryptococcus gattii species complex; experiment: Antimicrobial activity against fluconazole-resistant Cryptococcus gattii serotype B isolate NIH771 at 64 ug/ml
[19] = test system: Cryptococcus gattii species complex; experiment: Antimicrobial activity against fluconazole-resistant Cryptococcus gattii serotype B isolate B5788 at 64 ug/ml; in short: as §1
[20] = test system: Cryptococcus gattii species complex; experiment: Antimicrobial activity against fluconazole-resistant Cryptococcus gattii serotype C isolate NIH34 at 3.2 ug/ml
[21] = test system: Cryptococcus gattii species complex; experiment: Antimicrobial activity against fluconazole-resistant Cryptococcus gattii serotype B isolate B3939 at 3.2 ug/ml; in short: as §1
[22] = test system: Cryptococcus gattii species complex; experiment: Antimicrobial activity against fluconazole-resistant Cryptococcus gattii serotype C isolate H00581-1941 at 3.2 ug/ml
[23] = test system: Cryptococcus gattii species complex; experiment: Antimicrobial activity against fluconazole-resistant Cryptococcus gattii serotype B isolate B4506 at 3.2 ug/ml; in short: as §1
[24] = test system: Cryptococcus gattii species complex; experiment: Antimicrobial activity against fluconazole-resistant Cryptococcus gattii serotype B isolate NIH200 at 3.2 ug/ml; in short: as §1
[25] = test system: Cryptococcus gattii species complex; experiment: Antimicrobial activity against fluconazole-resistant Cryptococcus gattii serotype B isolate NIH198 at 3.2 ug/ml; in short: as §1
[26] = test system: Cryptococcus gattii species complex; experiment: Antimicrobial activity against fluconazole-resistant Cryptococcus gattii serotype B isolate B5763 at 3.2 ug/ml; in short: as §1
[27] = test system: Cryptococcus gattii species complex; experiment: Antimicrobial activity against fluconazole-resistant Cryptococcus gattii serotype B isolate RB3 at 3.2 ug/ml
[28] = test system: Cryptococcus gattii species complex; experiment: Antimicrobial activity against fluconazole-resistant Cryptococcus gattii serotype B isolate NIH184 at 3.2 ug/ml; in short: as §1
[29] = test system: Cryptococcus gattii species complex; experiment: Antimicrobial activity against fluconazole-resistant Cryptococcus gattii serotype B isolate B5788 at 3.2 ug/ml; in short: as §1
[30] = test system: Cryptococcus gattii species complex; experiment: Antimicrobial activity against fluconazole-resistant Cryptococcus gattii serotype C isolate NIH257 at 3.2 ug/ml
[31] = test system: Cryptococcus gattii species complex; experiment: Antimicrobial activity against fluconazole-resistant Cryptococcus gattii serotype B isolate NIH771 at 3.2 ug/ml
[32] = test system: Cryptococcus gattii species complex; experiment: Antimicrobial activity against fluconazole-resistant Cryptococcus gattii serotype B isolate NIH754 at 3.2 ug/ml; in short: as §1
[33] = test system: Cryptococcus gattii species complex; experiment: Antimicrobial activity against fluconazole-resistant Cryptococcus gattii serotype B isolate NIH409 at 3.2 ug/ml; in short: as §1
[34] = test system: Cryptococcus gattii species complex; experiment: Antimicrobial activity against fluconazole-resistant Cryptococcus gattii serotype B isolate NIH189 at 3.2 ug/ml; in short: as §1
[35] = test system: Cryptococcus gattii species complex; experiment: Antimicrobial activity against fluconazole-resistant Cryptococcus gattii serotype B isolate NIH535 at 3.2 ug/ml; in short: as §1
[36] = test system: Cryptococcus gattii species complex; experiment: Antimicrobial activity against fluconazole-resistant Cryptococcus gattii serotype C isolate H0058-1-818 at 3.2 ug/ml
[37] = test system: Cryptococcus deuterogattii; experiment: Antimicrobial activity against fluconazole-resistant Cryptococcus gattii serotype B isolate NIH444 at 3.2 ug/ml; in short: as §1
[38] = test system: Cryptococcus gattii species complex; experiment: Antimicrobial activity against fluconazole-resistant Cryptococcus gattii serotype B isolate NIH412 at 3.2 ug/ml; in short: as §1
[39] = test system: Cryptococcus gattii species complex; experiment: Antimicrobial activity against fluconazole-resistant Cryptococcus gattii serotype B isolate NIH535 at 0.5 ug/ml; in short: as §1
[40] = test system: Cryptococcus gattii species complex; experiment: Antimicrobial activity against fluconazole-resistant Cryptococcus gattii serotype B isolate NIH771 at 0.5 ug/ml; in short: as §1
[41] = test system: Cryptococcus gattii species complex; experiment: Antimicrobial activity against fluconazole-resistant Cryptococcus gattii serotype B isolate B5763 at 0.5 ug/ml; in short: as §1
[42] = test system: Cryptococcus gattii species complex; experiment: Antimicrobial activity against fluconazole-resistant Cryptococcus gattii serotype B isolate NIH412 at 0.5 ug/ml; in short: as §1
[43] = test system: Cryptococcus deuterogattii; experiment: Antimicrobial activity against fluconazole-resistant Cryptococcus gattii serotype B isolate NIH444 at 0.5 ug/ml; in short: as §1
[44] = test system: Cryptococcus gattii species complex; experiment: Antimicrobial activity against fluconazole-resistant Cryptococcus gattii serotype B isolate B5788 at 0.5 ug/ml; in short: as §1
[45] = test system: Cryptococcus gattii species complex; experiment: Antimicrobial activity against fluconazole-resistant Cryptococcus gattii serotype C isolate H0058-1-818 at 0.5 ug/ml
[46] = test system: Cryptococcus gattii species complex; experiment: Antimicrobial activity against fluconazole-resistant Cryptococcus gattii serotype B isolate B3939 at 0.5 ug/ml; in short: as §1
[47] = test system: Cryptococcus gattii species complex; experiment: Antimicrobial activity against fluconazole-resistant Cryptococcus gattii serotype B isolate NIH189 at 0.5 ug/ml; in short: as §1
[48] = test system: Cryptococcus gattii species complex; experiment: Antimicrobial activity against fluconazole-resistant Cryptococcus gattii serotype B isolate NIH184 at 0.5 ug/ml; in short: as §1
[49] = test system: Cryptococcus gattii species complex; experiment: Antimicrobial activity against fluconazole-resistant Cryptococcus gattii serotype B isolate NIH198 at 0.5 ug/ml; in short: as §1
[50] = test system: Cryptococcus gattii species complex; experiment: Antimicrobial activity against fluconazole-resistant Cryptococcus gattii serotype B isolate RB3 at 0.5 ug/ml
[51] = test system: Cryptococcus gattii species complex; experiment: Antimicrobial activity against fluconazole-resistant Cryptococcus gattii serotype B isolate B4506 at 0.5 ug/ml; in short: as §1
[52] = test system: Cryptococcus gattii species complex; experiment: Antimicrobial activity against fluconazole-resistant Cryptococcus gattii serotype B isolate NIH754 at 0.5 ug/ml; in short: as §1
[53] = test system: Cryptococcus gattii species complex; experiment: Antimicrobial activity against fluconazole-resistant Cryptococcus gattii serotype B isolate NIH409 at 0.5 ug/ml; in short: as §1
[54] = test system: Cryptococcus gattii species complex; experiment: Antimicrobial activity against fluconazole-resistant Cryptococcus gattii serotype C isolate NIH257 at 0.5 ug/ml
[55] = test system: Cryptococcus gattii species complex; experiment: Antimicrobial activity against fluconazole-resistant Cryptococcus gattii serotype B isolate NIH200 at 0.5 ug/ml; in short: as §1
[56] = test system: Cryptococcus gattii species complex; experiment: Antimicrobial activity against fluconazole-resistant Cryptococcus gattii serotype C isolate H00581-1941 at 0.5 ug/ml
[57] = test system: Cryptococcus gattii species complex; experiment: Antimicrobial activity against fluconazole-resistant Cryptococcus gattii serotype C isolate NIH34 at 0.5 ug/ml

Measured: Activity

CC(/C=C/C(=O)NO)=C\[C@@H](C)C(=O)c1ccc(N(C)C)cc1
inactive: [1] | [2] | [3] | [4] | [5] | [6] | [7] | [8] | [9] | [10] | [11] | [12] | [13] | [14] | [15] | [16] | [17] | [18] | [19]

CN1C(=O)[C@]23CC4=CC=C[C@H](O)[C@H]4N2C(=O)[C@@]1(CO)SS3
inactive: [20] | [21] | [22] | [23] | [24] | [25] | [26] | [27] | [28] | [29] | [30] | [31] | [32] | [33] | [34] | [35] | [36] | [37] | [38]

CO[C@@H](/C(C)=C/C=C/C(C)=C/c1coc(C)n1)[C@@H](C)[C@@H]1C[C@H](O)[C@@]2(C)O[C@@H]2/C=C/[C@@H](C)[C@H]2C[C@H](CC(=O)O2)C[C@@H]2O[C@H]2C(=O)O1
inactive: [39] | [40] | [41] | [42] | [43] | [44] | [45] | [46] | [47] | [48] | [49] | [50] | [51] | [52] | [53] | [54] | [55] | [56] | [57]
